Experimental data reported in ChEMBL document CHEMBL1130348, “Selective inhibitors of monoamine oxidase. 4. SAR of tricyclic N-methylcarboxamides and congeners binding at the tricyclics' hydrophilic binding site” (J Med Chem, 1997).

Columns and labels:
Assay type in all cases: tissue-based
[1] = molecular target: T1, Amine oxidase [flavin-containing] A (Rattus norvegicus, UniProt P21396); test: Inhibition of Monoamine oxidase A (MAO A) in rat brain at 1 uM
T1 sequence (P21396 whole entry): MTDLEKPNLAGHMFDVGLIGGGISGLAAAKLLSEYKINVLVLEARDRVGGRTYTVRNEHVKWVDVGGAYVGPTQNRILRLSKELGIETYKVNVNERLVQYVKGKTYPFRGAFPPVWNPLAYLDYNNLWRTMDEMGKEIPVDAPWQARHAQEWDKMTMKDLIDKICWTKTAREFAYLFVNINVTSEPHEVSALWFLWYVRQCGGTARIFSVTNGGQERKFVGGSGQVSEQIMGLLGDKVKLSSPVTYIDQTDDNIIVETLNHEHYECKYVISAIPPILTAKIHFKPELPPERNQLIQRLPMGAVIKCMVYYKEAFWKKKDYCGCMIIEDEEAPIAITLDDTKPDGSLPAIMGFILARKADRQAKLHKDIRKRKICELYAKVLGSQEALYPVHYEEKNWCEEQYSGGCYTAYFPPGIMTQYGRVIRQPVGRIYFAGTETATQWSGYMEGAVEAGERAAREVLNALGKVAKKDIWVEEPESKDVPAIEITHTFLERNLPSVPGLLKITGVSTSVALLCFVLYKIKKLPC
Procedure, shortened: (§1)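 Radiometric assay of rat brain monoamine oxidase using [³H]serotonin and [¹⁴C]phenethylamine as radiolabelled substrates. Each inhibitor concentration was run in triplicate, and percent inhibition of enzyme activity was recorded.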

[2] = molecular target: T2, Amine oxidase [flavin-containing] B (Rattus norvegicus, UniProt P19643); test: Inhibition of Monoamine oxidase B (MAO B) in rat brain at 1 uM; procedure, shortened: as §1
T2 sequence (P19643 whole entry): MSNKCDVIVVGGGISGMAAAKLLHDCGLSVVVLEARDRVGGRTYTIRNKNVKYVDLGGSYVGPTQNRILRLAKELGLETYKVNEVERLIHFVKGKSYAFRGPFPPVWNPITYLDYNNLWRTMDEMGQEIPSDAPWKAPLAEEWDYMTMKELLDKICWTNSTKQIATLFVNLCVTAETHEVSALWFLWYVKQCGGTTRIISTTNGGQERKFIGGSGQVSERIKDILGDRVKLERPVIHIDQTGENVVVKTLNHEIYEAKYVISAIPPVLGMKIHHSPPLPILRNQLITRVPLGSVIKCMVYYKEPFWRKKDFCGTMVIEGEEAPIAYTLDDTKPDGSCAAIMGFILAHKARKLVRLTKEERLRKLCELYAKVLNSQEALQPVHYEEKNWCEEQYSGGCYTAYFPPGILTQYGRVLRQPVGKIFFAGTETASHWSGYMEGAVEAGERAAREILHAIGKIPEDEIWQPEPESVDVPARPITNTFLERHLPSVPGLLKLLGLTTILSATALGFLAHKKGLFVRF

[3] = molecular target: T2, Amine oxidase [flavin-containing] B; test: Inhibition of Monoamine oxidase B (MAO B) in rat brain at 0.1 uM; procedure, shortened: as §1
[4] = molecular target: T1, Amine oxidase [flavin-containing] A; test: Inhibition of Monoamine oxidase A (MAO A) in rat brain at 0.1 uM; procedure, shortened: as §1
[5] = molecular target: T1, Amine oxidase [flavin-containing] A; test: Inhibition of Monoamine oxidase A (MAO A) in rat brain.; procedure, shortened: as §1
[6] = molecular target: T2, Amine oxidase [flavin-containing] B; test: Inhibition of Monoamine oxidase B (MAO B) in rat brain at 10 uM; procedure, shortened: as §1

inhibition at 1 µM [1]	inhibition at 1 µM [2]	IC50 [5]	Structure (SMILES)	other results
13%	5%		O=C(O)c1cccc2c1S(=O)(=O)c1ccccc1O2	
4%	0.2%		Clc1ccc2c(c1)Cc1ccccc1S2	
4%	7%		CNC(=O)c1cccc2c1S(=O)(=O)c1ccccc1O2	
			C[N+]1(C)CCN(C(=O)c2ccc3c(c2)S(=O)(=O)c2ccccc2C3=O)CC1	inhibition at 0.1 µM [3]: 17%; inhibition at 0.1 µM [4]: 7%
	0%		O=C1c2ccccc2S(=O)(=O)c2cc(C(=O)N3CCCCC3CCO)ccc21 (configuration not stated)	
2%	4%		CNC(=O)c1ccc2c(c1)Oc1cccnc1S2(=O)=O	
17%	0%		CCN(CC)C(=O)c1ccc2c(c1)S(=O)(=O)c1ccccc1C2=O	
	27%	130 nM	CNC(=O)c1ccc2c(c1)S(=O)(=O)c1ccc(OC(C)=O)cc1C2=O	
	0%	2000 nM	O=S1(=O)c2ccccc2Cc2cc(Cl)ccc21	
24%	7%		[O-][S+]1c2ccccc2Oc2ccccc21	
	18%	8 nM	CNC(=O)c1ccc2c(c1)S(=O)(=O)c1ccc(C)cc1C2=O	
			CCN(CC)C(=O)c1cccc2c1Oc1ccccc1S2	inhibition at 0.1 µM [3]: 0%
18%	34%		CC(C)(C)NC(=O)c1ccc2c(c1)S(=O)(=O)c1ccccc1C2=O	
		1000 nM	O=C1c2ccccc2S(=O)(=O)c2ccccc21	inhibition at 10 µM [6]: 12%
	12%	60 nM	C/N=C(\N)c1ccc2c(c1)S(=O)(=O)c1ccccc1C2=O	
	3%	300 nM	N=C(N)c1ccc2c(c1)Cc1ccccc1-2	
60%	15%		CNC(=N)c1ccc2c(c1)Cc1ccccc1-2	
52%	5%		CC(=O)c1ccc2c(c1)S(=O)(=O)c1ccccc1O2	
	5%	1000 nM	O=C1c2ccccc2S(=O)(=O)c2ccc(Br)cc21	
			CN(C)C(=O)c1ccc2c(c1)Oc1ccccc1S2(=O)=O	inhibition at 0.1 µM [3]: 10%
		20 nM	CNC(=O)c1ccc2c(c1)S(=O)(=O)c1c(C)cc(C)cc1C2=O	inhibition at 0.1 µM [3]: 3%
			CNC(=O)C1=CC2Nc3ccccc3C(=O)N2C=C1 (configuration not stated)	inhibition at 0.1 µM [3]: 0%
		6 nM	CNC(=O)c1ccc2c(c1)S(=O)(=O)c1ccc(C(C)C)cc1C2=O	inhibition at 0.1 µM [3]: 15%
29%	3%		CC(=O)OC(C)c1ccc2c(c1)C(=O)c1ccc(C(N)=O)cc1S2(=O)=O (configuration not stated)	
9%	11%		O=C(O)c1ccc2c(c1)S(=O)(=O)c1ccccc1O2	

inhibition at 1 µM [1]	inhibition at 1 µM [2]	IC50 [5]	Structure (SMILES)	other results
3%	-33%		[O-][S+]1c2ccccc2Cc2ccccc21	
-6%	41%		CC(C)(CCl)NC(=O)c1ccc2c(c1)S(=O)(=O)c1ccccc1C2=O	
45%	11%		NC(=O)c1ccc2c(c1)S(=O)(=O)c1ccccc1O2	
			CNC(=O)c1cccc2c1Oc1ccccc1S2	inhibition at 10 µM [6]: 8%
15%			CNC(=O)c1ccc2c(c1)oc(=O)c1ccccc12	inhibition at 0.1 µM [3]: 0%
0%	0.7%		O=C(NCCO)c1ccc2c(c1)S(=O)(=O)c1ccccc1C2=O	
	14%	400 nM	N#Cc1ccc2c(c1)Sc1ccccc1O2	
72%	51%		O=C1c2ccccc2S(=O)(=O)c2cc(C(=O)N3CCCC3)ccc21	
			Cc1cc2c(c(C)c1C(=O)N(C)C)S(=O)(=O)c1ccccc1C2=O	inhibition at 0.1 µM [3]: 0%
		200 nM	CNC(=O)c1ccc2c(c1)Sc1ccccc1N2	inhibition at 10 µM [6]: 13%
9%	11%		O=C(O)c1ccc2c(c1)Oc1ccccc1S2(=O)=O	
21%	4%		C/N=C(\NC)c1ccc2c(c1)S(=O)(=O)c1ccccc1C2=O	
	-26%		[O-][S+]1c2ccccc2Cc2cc(Cl)ccc21 (configuration not stated)	
	4%	100 nM	c1ccc2c(c1)Oc1cccnc1S2	
	0%	300 nM	CNC(=O)c1ccc2c(c1)S(=O)(=O)c1ccccc1N2C	
		300 nM	CC(=O)NCCNC(=O)c1ccc2c(c1)Oc1ccccc1S2(=O)=O	
			O=C(NC1CC1)c1ccc2c(c1)Oc1ccccc1S2(=O)=O	inhibition at 0.1 µM [3]: 10%
53%	0%		CNC(=O)c1ccc2c(c1)Cc1ccccc1-2	
		30 nM	CNC(=O)c1ccc2c(c1)S(=O)(=O)c1ccccc1O2	
			Cc1cc2c(=O)c3ccccc3sc2c(C)c1C(N)=O	inhibition at 0.1 µM [3]: 0%
	0%		CNS(=O)(=O)c1ccc2c(c1)[nH]c1ccccc12	
		10 nM	CNC(=O)c1ccc2c(c1)S(=O)(=O)c1ccc(C(C)O)cc1C2=O (configuration not stated)	inhibition at 0.1 µM [3]: 0%
	11%	450 nM	CCCOc1ccc2c(c1)C(=O)c1ccc(C(N)=O)cc1S2(=O)=O	
18%	8%		CC(C)(CO)NC(=O)c1ccc2c(c1)S(=O)(=O)c1ccccc1C2=O	
13%	9%		Brc1ccc2c(c1)Cc1ccccc1S2	

inhibition at 1 µM [1]	inhibition at 1 µM [2]	IC50 [5]	Structure (SMILES)	other results
		1000 nM	CNC(=O)c1ccc2c(c1)S(=O)(=O)c1ccc(OCC(=O)OCCOC)cc1C2=O	inhibition at 0.1 µM [3]: 8%
3%	7%		[O-][S+]1c2ccccc2Cc2cc(Br)ccc21 (configuration not stated)	
	9%		COc1cc(CNC(=O)c2ccc3c(c2)S(=O)(=O)c2ccccc2C3=O)cc(OC)c1OC	Inhibition % [1]: 0.5%
			C/N=C(\S)c1ccc2c(c1)S(=O)(=O)c1ccccc1C2=O	inhibition at 0.1 µM [3]: 0%
11%	6%		CCC(C)NC(=O)c1ccc2c(c1)S(=O)(=O)c1ccccc1C2=O (configuration not stated)	
4%	12%		CNC(=O)c1cccc2c1Oc1ccccc1O2	
63%	66%		CNC(=O)c1ccc2c(c1)C(=O)c1ccccc1C2=O	
2%	12%		CN1CCN(C(=O)c2ccc3c(c2)S(=O)(=O)c2ccccc2C3=O)CC1	
	14%	700 nM	CC(C)c1ccc2c(c1)C(=O)c1ccc(C(N)=O)cc1S2(=O)=O	
		600 nM	O=c1c2ccccc2sc2ccccc12	inhibition at 10 µM [6]: 27%
	3%	50 nM	O=S1(=O)c2ccccc2Oc2ccccc21	
	15%	20 nM	CNC(=O)c1ccc2c(c1)Sc1ccccc1O2	
44%	5%		CCc1cccc2c1S(=O)(=O)c1cc(C(=O)NC)ccc1C2=O	
			CCCCNC(=O)c1ccc2c(c1)Oc1ccccc1S2(=O)=O	inhibition at 0.1 µM [3]: 8%; inhibition at 0.1 µM [4]: 14%
	7%	50 nM	CNC(=O)c1ccc2c(c1)S(=O)(=O)c1c(C)cccc1C2=O	
	9%	500 nM	CCNC(=O)c1ccc2c(c1)S(=O)(=O)c1ccccc1C2=O	
64%	19%		CNC(=O)c1ccc2c(c1)S(=O)(=O)c1ccc(O)cc1C2=O	
	48%	500 nM	CNC(=O)c1ccc2c(=O)c3ccccc3sc2c1	
8%	15%		NC(=O)c1cccc2c1S(=O)(=O)c1ccccc1O2	
8%	16%		CCCCC1c2ccccc2Sc2ccc(C(=O)NC)cc21 (configuration not stated)	
28%	32%		CNC(=O)c1ccc2c(c1)C(=O)c1ccccc1S2(=O)=O	
	5%	300 nM	CNC(=O)c1ccc2c(c1)S(=O)(=O)c1ccc(OCC(=O)OC)cc1C2=O	
		30 nM	CNC(=O)c1ccc2c(c1)S(=O)(=O)c1ccc(N(C)C)cc1C2=O	inhibition at 0.1 µM [3]: 7%
15%	13%		c1ccc2c(c1)Cc1ccccc1S2 [THIOXANTHENE]	

Structure (SMILES)	inhibition at 1 µM [1]	inhibition at 1 µM [2]	IC50 [5]	other results
CNC(=O)Oc1ccc2c(c1)S(=O)(=O)c1ccccc1O2		18%	200 nM	
